Data reported in ChEMBL document CHEMBL1123645, “Phenylephrine derivatives as leukotriene D4 antagonists” (J Med Chem, 1987).
The source made the active and inactive calls. The calls are words filed in the database; no cut-off is given here.

Tests used:
Cavia porcellus [1] = assay: Inhibition of LTD4 (leukotriene) induced bronchospasm in the guinea pig when administered intraduodenally at 25 mg/kg
Cavia porcellus [2] = assay: Inhibition of LTD4 (leukotriene) induced bronchospasm in the guinea pig when administered perorally at 25 mg/kg; NA means not active; format: functional, organism-based; parameters: dose 25 mg/kg
Method in brief: (§1)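 Guinea pig bronchoconstriction induced by LTD4 or by ovalbumin. Antagonist was dosed orally to awake animals 120 min before the agonist, which is 95 min before anesthetic. […] Single-dose lines give percent inhibition at the stated oral dose.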

Cavia porcellus [3] = assay: Inhibition of Ovalbumin (OA) induced bronchospasm in the guinea pig when administered intraduodenally at 25 mg/kg; NA means not active; format: functional, organism-based; parameters: dose 25 mg/kg
Method in brief: (§2)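 Guinea pig bronchoconstriction induced by LTD4 or by ovalbumin. Antagonist was given intraduodenally 10 min before the agonist. […] Single-dose lines give percent inhibition at the stated id dose.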

Cavia porcellus [4] = assay: Inhibition of LTD4 (leukotriene) induced bronchospasm in the guinea pig when administered intraduodenally (50 mg/kg)
Cavia porcellus [5] = assay: Inhibition of LTD4 (leukotriene) induced bronchospasm in the guinea pig when administered perorally (50 mg/kg)
[6] = target: Cysteinyl leukotriene receptor (Homo sapiens) (UniProt Q9Y271+Q9NS75); assay: Inhibition of Ovalbumin (OA) induced bronchospasm in the guinea pig when administered intraduodenally (50 mg/kg); format: functional, organism-based; settings: Cavia porcellus; target entry is the homologue from another species
Method in brief: as §2

Cavia porcellus [7] = assay: Inhibition of Ovalbumin (OA) induced bronchospasm in the guinea pig when administered perorally (50 mg/kg); NA means not active,<10%inhibition; format: functional, organism-based
Method in brief: as §1

Cavia porcellus [8] = assay: Inhibition of Ovalbumin (OA) induced bronchospasm in the guinea pig when administered intraduodenally at 25 mg/kg; format: functional; settings: route intraduodenal
Method in brief: as §2

Cavia porcellus [9] = assay: Inhibition of Ovalbumin (OA) induced bronchospasm in the guinea pig when administered intraduodenally (50 mg/kg); NA means not active; format: functional, organism-based
Method in brief: as §2

Cavia porcellus [10] = assay: Relative inhibitory potency against LTD4 (leukotriene D4) induced bronchospasm when administered intraduodenally with respect to REV-5901 compound; format: functional
Cavia porcellus [11] = assay: Antagonist activity was determined by the ability to inhibit of LTD4 (leukotriene D4) induced bronchospasm when administered perorally with respect to REV-5901 compound; format: functional; settings: po
Method in brief: as §1

Cavia porcellus [12] = assay: Antagonist activity was determined by the ability to inhibit of ovalbumin induced bronchospasm when administered perorally with respect to REV-5901 compound; format: functional; settings: po
Method in brief: as §1

Cavia porcellus [13] = species: Cavia porcellus; assay: relative potency antagonist on LTD4-induced contraction of isolated guinea pig trachea; format: functional
Method in brief: (§3)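 Guinea pig tracheal spirals stretched to near-optimal length and equilibrated 1.5 h, washed every 15 min. Indomethacin (5 μM) was present in all tissues. Cumulative LTD4 dose-response curves were recorded isometrically via force transducers. Paired proximal/distal strips from one animal got solvent control or drug. Values are negative log, mean ± SEM, and were compared by Student's t test.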

Cavia porcellus [14] = assay: Antagonist activity was determined by the ability to inhibit of LTD4 (leukotriene D4) induced bronchospasm when administered intraduodenally with respect to REV-5901 compound; format: functional; settings: intraduodenal
Method in brief: as §2

Cavia porcellus [15] = assay: Relative inhibitory potency against ovalbumin induced bronchospasm when administered perorally with respect to LY-171,883 compound
Cavia porcellus [16] = assay: Relative inhibitory potency against LTD4 (leukotriene D4) induced bronchospasm when administered perorally with respect to REV-5901 compound; format: functional
Cavia porcellus [17] = assay: Antagonist activity was determined by the ability to inhibit of ovalbumin induced bronchospasm when administered intraduodenally with respect to REV-5901 compound; format: functional; settings: intraduodenal
Method in brief: as §2

Cavia porcellus [18] = species: Cavia porcellus; assay: Antagonist activity towards LTD4-induced contraction of isolated guinea pig; format: functional
Method in brief: as §3

Cavia porcellus [19] = assay: Inhibition of LTD4 (leukotriene) induced bronchospasm in the guinea pig when administered intraduodenally (50 mg/kg); format: functional
Method in brief: as §2

Cavia porcellus [20] = assay: Inhibition of Ovalbumin (OA) induced bronchospasm in the guinea pig when administered perorally (50 mg/kg); format: functional
Method in brief: as §1

Cavia porcellus [21] = assay: Inhibition of LTD4 (leukotriene) induced bronchospasm in the guinea pig when administered perorally (25 mg/kg), A minus(-)number indicates potentiation.; NA means not active; format: functional, organism-based
Method in brief: as §1

Cavia porcellus [22] = assay: Inhibition of Ovalbumin (OA) induced bronchospasm in the guinea pig when administered perorally at 25 mg/kg; format: functional; settings: route oral
Method in brief: as §1

Cavia porcellus [23] = assay: Relative inhibitory potency against ovalbumin induced bronchospasm when administered perorally with respect to LY-171883 compound; format: functional
Cavia porcellus [24] = assay: Relative inhibitory potency against LTD4 (leukotriene D4) induced bronchospasm when administered perorally with respect to LY-171883 compound; format: functional
Cavia porcellus [25] = assay: Antagonist activity was determined by the ability to inhibit of LTD4 (leukotriene D4) induced bronchospasm when administered intraduodenally with respect to LY-171883 compound; format: functional; settings: intraduodenal
Method in brief: as §2

Cavia porcellus [26] = assay: Relative inhibitory potency against LTD4 (leukotriene D4) induced bronchospasm when administered intraduodenally with respect to LY-171883 compound; format: functional
Cavia porcellus [27] = assay: Antagonist activity was determined by the ability to inhibit of LTD4 (leukotriene D4) induced bronchospasm when administered perorally with respect to LY-171883 compound; format: functional; settings: po
Method in brief: as §1

Cavia porcellus [28] = assay: Relative inhibitory potency against ovalbumin induced bronchospasm when administered intraduodenally with respect to LY-171883 compound; format: functional
Cavia porcellus [29] = assay: Antagonist activity was determined by the ability to inhibit of ovalbumin induced bronchospasm when administered perorally with respect to LY-171883 compound; format: functional; settings: po
Method in brief: as §1

Cavia porcellus [30] = assay: Antagonist activity was determined by the ability to inhibit of ovalbumin induced bronchospasm when administered intraduodenally with respect to LY-171883 compound; format: functional; settings: intraduodenal
Method in brief: as §2

Cavia porcellus [31] = assay: Inhibition of LTD4 (leukotriene) induced bronchospasm in the guinea pig when administered perorally (50 mg/kg); remark: listed apart in the source

Sequence of Cysteinyl leukotriene receptor (Homo sapiens) (Q9NS75 whole entry, looked up): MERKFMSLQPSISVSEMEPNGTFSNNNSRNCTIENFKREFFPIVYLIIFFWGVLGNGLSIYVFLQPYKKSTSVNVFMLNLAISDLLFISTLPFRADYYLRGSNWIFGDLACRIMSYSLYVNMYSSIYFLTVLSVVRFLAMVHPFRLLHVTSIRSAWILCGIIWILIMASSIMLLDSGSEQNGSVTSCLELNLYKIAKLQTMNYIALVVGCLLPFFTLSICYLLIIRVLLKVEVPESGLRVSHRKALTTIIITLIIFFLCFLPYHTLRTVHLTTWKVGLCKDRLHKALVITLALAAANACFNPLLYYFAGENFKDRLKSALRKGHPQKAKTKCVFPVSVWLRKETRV
Sequence of Cysteinyl leukotriene receptor (Homo sapiens) (Q9Y271 whole entry, looked up): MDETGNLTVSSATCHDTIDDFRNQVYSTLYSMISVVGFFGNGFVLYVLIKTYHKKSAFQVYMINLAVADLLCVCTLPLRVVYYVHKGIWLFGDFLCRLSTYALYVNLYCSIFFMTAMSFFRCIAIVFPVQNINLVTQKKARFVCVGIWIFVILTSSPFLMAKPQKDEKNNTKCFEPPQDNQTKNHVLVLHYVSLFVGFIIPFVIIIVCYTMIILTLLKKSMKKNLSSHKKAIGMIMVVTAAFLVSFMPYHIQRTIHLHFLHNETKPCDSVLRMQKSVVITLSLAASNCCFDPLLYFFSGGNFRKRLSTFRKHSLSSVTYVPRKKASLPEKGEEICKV

SMILES: O=C(NCC(O)c1cccc(OCc2ccc3ccccc3n2)c1)c1cccs1 (stereo not given)
- inhibition (Cavia porcellus [1]): 82%
- inhibition (Cavia porcellus [2]): inactive

SMILES: CN1C[C@H](c2cccc(OCc3ccc4ccccc4n3)c2)OC1=O
- inhibition (Cavia porcellus [3]): inactive
- inhibition (Cavia porcellus [4]): 99%

SMILES: CCN(CC)C(=O)N(C)C[C@H](O)c1cccc(OCc2nc3ccccc3n2C)c1
- inhibition (Cavia porcellus [5]): 38%
- inhibition [6]: 84%
- inhibition (Cavia porcellus [7]): inactive
- inhibition (Cavia porcellus [4]): 77%

SMILES: CN1CC(c2cccc(OCc3nc4ccccc4n3C)c2)OC1=O (stereo not given)
- inhibition in vivo at 25 mg/kg (Cavia porcellus [8]): 68%
- inhibition (Cavia porcellus [4]): 65%

SMILES: CN(C)S(=O)(=O)N(C)C[C@H](O)c1cccc(OCc2ccc3ccccc3n2)c1
- inhibition (Cavia porcellus [5]): 33%
- inhibition (Cavia porcellus [9]): inactive
- inhibition (Cavia porcellus [4]): 56%

SMILES: CCCCCC(O)c1cccc(OCc2ccc3ccccc3n2)c1 (stereo not given) [REV-5901]
- Potency (Cavia porcellus [10]): 8.5
- ED50 (Cavia porcellus [11]): 52 mg/kg
- ED50 (Cavia porcellus [12]): 87 mg/kg
- Potency (Cavia porcellus [13]): 8
- ED50 (Cavia porcellus [14]): 51 mg/kg
- Potency (Cavia porcellus [15]): 2.3
- Potency (Cavia porcellus [16]): 1.6
- ED50 (Cavia porcellus [17]): 47 mg/kg
- pkb (Cavia porcellus [18]): 5.64

SMILES: CN(C[C@H](O)c1cccc(OCc2ccc3ccccc3n2)c1)C(=O)c1ccncc1
- inhibition (Cavia porcellus [4]): 31%

SMILES: O=C(NCC(O)c1cccc(OCc2ccc3ccccc3n2)c1)c1ccccc1 (stereo not given)
- inhibition (Cavia porcellus [1]): 18%

SMILES: c1ccc(C2=NCC(c3cccc(OCc4ccc5ccccc5n4)c3)O2)nc1 (stereo not given)
- inhibition in vivo at 25 mg/kg (Cavia porcellus [8]): 87%
- inhibition (Cavia porcellus [4]): 92%

SMILES: O=C(NCC(O)c1cccc(OCc2ccc3ccccc3n2)c1)c1ccccn1 (stereo not given)
- inhibition (Cavia porcellus [1]): 20%

SMILES: CN(C[C@H](O)c1cccc(OCc2ccc3ccccc3n2)c1)C(=O)N(c1ccccc1)c1ccccc1
- inhibition (Cavia porcellus [4]): 21%

SMILES: CCOC(=O)CC(=O)NCC(O)c1cccc(OCc2ccc3ccccc3n2)c1 (stereo not given)
- inhibition (Cavia porcellus [1]): 25%

SMILES: CNC(=O)N(C)CC(O)c1cccc(OCc2ccc3ccccc3n2)c1 (stereo not given)
- pInhibition (Cavia porcellus [19]): 92%
- inhibition in vivo at 25 mg/kg (Cavia porcellus [8]): 95%

SMILES: CCC1=NCC(c2cccc(OCc3ccc4ccccc4n3)c2)O1 (stereo not given)
- inhibition (Cavia porcellus [3]): inactive
- inhibition (Cavia porcellus [4]): 80%

SMILES: CCNC(=O)N(C)CC(O)c1cccc(OCc2ccc3ccccc3n2)c1 (stereo not given)
- Inhibition (Cavia porcellus [20]): 46%
- inhibition (Cavia porcellus [4]): 82%
- inhibition (Cavia porcellus [21]): inactive

SMILES: O=S(=O)(NCC(O)c1cccc(OCc2ccc3ccccc3n2)c1)C(F)(F)F (stereo not given)
- inhibition (Cavia porcellus [1]): 83%
- inhibition in vivo at 25 mg/kg (Cavia porcellus [8]): 29%
- inhibition in vivo at 25 mg/kg (Cavia porcellus [22]): -53%

SMILES: CCCc1c(OCCCCc2nnn[nH]2)ccc(C(C)=O)c1O [TOMELUKAST]
- Potency (Cavia porcellus [23]): 1
- Potency (Cavia porcellus [24]): 1
- ED50 (Cavia porcellus [25]): 6 mg/kg
- Potency (Cavia porcellus [13]): 1
- Potency (Cavia porcellus [26]): 1
- ED50 (Cavia porcellus [27]): 32 mg/kg
- Potency (Cavia porcellus [28]): 1
- ED50 (Cavia porcellus [29]): 38 mg/kg
- ED50 (Cavia porcellus [30]): 19 mg/kg
- pkb (Cavia porcellus [18]): 6.55

SMILES: NCC(O)c1cccc(OCc2ccc3ccccc3n2)c1 (stereo not given)
- inhibition (Cavia porcellus [4]): 23%

SMILES: O=C1OC(c2cccc(OCc3ccc4ccccc4n3)c2)CN1Cc1ccc2ccccc2n1 (stereo not given)
- inhibition [6]: 50%
- inhibition (Cavia porcellus [4]): 31%

SMILES: CN(C)C(=O)N(C)C[C@H](O)c1cccc(OCc2ccc3ccccc3n2)c1
- inhibition (Cavia porcellus [5]): 15%
- inhibition (Cavia porcellus [31]): 15%
- inhibition (Cavia porcellus [4]): 93%
